Variants at the floor of the assay were thinned out.
B1: tRNA (parent)
chain: GUUCCGUUGGCGUAAUGGUAACGCGUCUCCCUCCUAAGGAGAAGACUGCGGGUUCGAGUCCCGUACGGAACG

Variants of: B1
Test: yeast fitness relative to wild type (ratio to wild type); higher = fitter; tRNA-Arg(CCU), competitive growth, 37 C, YPD
In short: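 Gene amplicons from the start population and from each of six end populations were read by 100-nucleotide paired-end sequencing. Those end populations came from pooled Saccharomyces cerevisiae strains carrying tRNA-Arg(CCU) gene variants at the native locus, competed in YPD at 37°C for 24 hours. Fitness relative to wild type was worked out from changes in genotype frequencies. Genotypes needed ≥ 100 starting reads, and estimates < 0.5 were set to 0.5.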

Variant | yeast fitness
A37U G51A G52C U59C | 0.619
A37U C49A | 0.712
A37U C49G | 0.652
A37U A45C G52C | ≤ 0.5
A37U C62U G67A | ≤ 0.5
A37U U47A C62U | 0.531
G38A A42U U54A | ≤ 0.5
A37U G68A | 0.736
G38A C60U G67C | ≤ 0.5
A37U A70C | 0.917
A37U A70G | 0.72
G38A U47C G56A | 0.673
A37U G44A G67U A70G | ≤ 0.5
A37U C49A C62U | 0.579
A37U C62U C66G | ≤ 0.5
G38A A42U | 0.661
G38A A42C | 0.734
G38C A43C | 1.12
G38C A43G | 0.643
G38C A43U | 0.769
G38A G48A G50A | ≤ 0.5

Variant | yeast fitness
G38A C49U | 1.03
G38A G48A C49G | 0.525
G38A G48A C49G A69U | ≤ 0.5
G38C A40U A42G G51A C60U G68A | ≤ 0.5
G38A C62A A65U C66U | ≤ 0.5
A37U U59A | 0.706
A37U A42U G52C | 0.575
G38A C55U A57G | ≤ 0.5
G38C A40U | 0.639
G38A U47C G48A | 0.542
A37U G50C G67A | ≤ 0.5
G38A C49U U54C | ≤ 0.5
G38C A43C G51C G56C | ≤ 0.5
G38A A65U | 0.739
A37U A69U | 0.723
A37U A69C | 0.796
A37U G44A A70C | 0.614
A37U G44A A70G | ≤ 0.5
A37U G51A U53G U54C | ≤ 0.5
A37U G51A | 0.57
G38A A40U G50C C60G | ≤ 0.5

Variant | yeast fitness
A37U A45C | 0.64
A37U A45G | 0.777
A37U G58A G68A | 0.588
G38A G48A A65G | 0.559
A37U G38A U59A | ≤ 0.5
A37U C46G C55A U59C C61A C62U | 0.524
G38A A40G | 0.82
G38A A40C | 0.624
A37U G44C | 0.784
A37U G44A | 0.602
A37U G58C | 0.789
A37U A57C A69U A70C | 0.775
A37U C49U C61U | 0.527
A37U C46G U54C C61A | 0.543
A37U C49U U64A | ≤ 0.5
G38A G52C G56A | 0.609
G38A G39C C60A C66G | ≤ 0.5
G38C A43G C49G G51A | ≤ 0.5
G38C A42C | 0.595
G38C A42G | 0.655
G38A A42C A45C C62A | ≤ 0.5

Variant | yeast fitness
G38A G52C C62U | 0.595
G38A C49A A70U | 0.729
G38C A45C | 0.58
A37U A65U C66G | ≤ 0.5
A37U A42G A69C | ≤ 0.5
A37U A42G A69U | ≤ 0.5
G38A C46G G56C | ≤ 0.5
A37U A43U A57U C66A | ≤ 0.5
A37U A42U C66A A69C | 0.572
A37U C49A G52A C55U G56A | 0.529
G38A A69U | 1.04
A37U C55U C61G A65U A70U | ≤ 0.5
A37U G44A C49U A57C C61G | ≤ 0.5
G38A G41C A69U | 0.822
G38A U64A | 0.765
G38A C55A | 0.71
G38C A40U G51A C60U | 0.725
G38A U53A C66U | ≤ 0.5
G38A G48A C49G A70U | ≤ 0.5
A37U G50A | 0.804
G38A U47G | 0.574

— the RNAGym collection of RNA variant scans (doi:10.1126/science.aae0568)
